# Peptide text beside a SMILES is read from it.
# Tests used:
# [1] = tested on: Human immunodeficiency virus 1; assay: Antiviral activity against HIV-1 pseudotyped virus expressing HIV-1 isolate AD envelope QA790.204I.ENV.E2 assessed as reduction of luciferase production after 3 days by single-cycle neutralization assay; format: functional, organism-based; details: Human immunodeficiency virus 1, 72 h
# Summary of the method: (§1)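 Single-cycle assay using pseudoviruses carrying Env from primary HIV-1 isolates of subtypes A, A/D, A/G, B, C and D reference viruses. Read-out is luciferase production, and IC50 is determined.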
# [2] = tested on: Human immunodeficiency virus 1; assay: Antiviral activity against HIV-1 pseudotyped virus expressing HIV-1 isolate AG envelope CRF02_AG (clone 263) assessed as reduction of luciferase production after 3 days by single-cycle neutralization assay; format: functional, organism-based; details: Human immunodeficiency virus 1, 72 h; summary of the method: as §1
# [3] = tested on: Human immunodeficiency virus 1; assay: Antiviral activity against HIV-1 pseudotyped virus expressing HIV-1 isolate AG envelope CRF02_AG (clone 211) assessed as reduction of luciferase production after 3 days by single-cycle neutralization assay; format: functional, organism-based; details: Human immunodeficiency virus 1, 72 h; summary of the method: as §1
# [4] = tested on: Human immunodeficiency virus 1; assay: Antiviral activity against HIV-1 pseudotyped virus expressing HIV-1 isolate B envelope pREJO4541 clone 67 (SVPB16) assessed as reduction of luciferase production after 3 days by single-cycle neutralization assay; format: functional, organism-based; details: Human immunodeficiency virus 1, 72 h; summary of the method: as §1
# [5] = tested on: Human immunodeficiency virus 1; assay: Antiviral activity against HIV-1 3B infected in human MT-2 cells assessed as reduction in p24 antigen level incubated for overnight measured on fourth day post infection by multi-cycle infection assay based sandwich ELISA; format: functional, organism-based; details: Human immunodeficiency virus 1, 3B, MT2
# Summary of the method: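 Multi-cycle infection in MT-2 cells; read-out is reduction of p24 levels. IC50 derived from dose-response.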
# [6] = tested on: Human immunodeficiency virus 1; assay: Antiviral activity against HIV-1 NL4-3-HXB2 pseudovirus co-transfected with luciferase gene infected in human TZM-bl cells assessed as reduction of luciferase production after 3 days by single-cycle neutralization assay; format: functional, organism-based; details: Human immunodeficiency virus 1, NL4-3-HXB2, TZM-bl, 72 h
# Summary of the method: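 Single-cycle neutralization in TZM-bl cells; read-out is reduction of luciferase production. IC50 derived from dose-response.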
# [7] = Cytotoxicity against human MT2 cells after 4 days by XTT assay; format: cell-based
# [8] = Cytotoxicity against human TZM-bl cells after 3 days by XTT assay; format: cell-based
# [9] = tested on: Human immunodeficiency virus 1; assay: Antiviral activity against HIV-1 pseudotyped virus expressing HIV-1 isolate A envelope QB726.70M.ENV.B3 assessed as reduction of luciferase production after 3 days by single-cycle neutralization assay; format: functional, organism-based; details: Human immunodeficiency virus 1, 72 h; summary of the method: as §1
# [10] = tested on: Human immunodeficiency virus 1; assay: Antiviral activity against HIV-1 pseudotyped virus expressing HIV-1 isolate A envelope QF495.23M.ENV.A3 assessed as reduction of luciferase production after 3 days by single-cycle neutralization assay; format: functional, organism-based; details: Human immunodeficiency virus 1, 72 h; summary of the method: as §1
# [11] = tested on: Human immunodeficiency virus 1; assay: Antiviral activity against HIV-1 pseudotyped virus expressing HIV-1 isolate A envelope QF495.23M.ENV.B2 assessed as reduction of luciferase production after 3 days by single-cycle neutralization assay; format: functional, organism-based; details: Human immunodeficiency virus 1, 72 h; summary of the method: as §1
# [12] = tested on: Human immunodeficiency virus 1; assay: Antiviral activity against HIV-1 pseudotyped virus expressing HIV-1 isolate A envelope QH343.21M.ENV.A10 assessed as reduction of luciferase production after 3 days by single-cycle neutralization assay; format: functional, organism-based; details: Human immunodeficiency virus 1, 72 h; summary of the method: as §1
# [13] = tested on: Human immunodeficiency virus 1; assay: Antiviral activity against HIV-1 pseudotyped virus expressing HIV-1 isolate AD envelope QA790.204I.ENV.A4 assessed as reduction of luciferase production after 3 days by single-cycle neutralization assay; format: functional, organism-based; details: Human immunodeficiency virus 1, 72 h; summary of the method: as §1
# [14] = tested on: Human immunodeficiency virus 1; assay: Antiviral activity against HIV-1 pseudotyped virus expressing HIV-1 isolate B envelope pRHPA4259 clone 7 (SVPB14) assessed as reduction of luciferase production after 3 days by single-cycle neutralization assay; format: functional, organism-based; details: Human immunodeficiency virus 1, 72 h; summary of the method: as §1
# [15] = tested on: Human immunodeficiency virus 1; assay: Antiviral activity against HIV-1 pseudotyped virus expressing HIV-1 isolate B envelope pCAAN5342 clone A2 (SVPB19) assessed as reduction of luciferase production after 3 days by single-cycle neutralization assay; format: functional, organism-based; details: Human immunodeficiency virus 1, 72 h; summary of the method: as §1
# [16] = tested on: Human immunodeficiency virus 1; assay: Antiviral activity against HIV-1 pseudotyped virus expressing HIV-1 isolate B envelope PVO, clone 4 (SVPB11) assessed as reduction of luciferase production after 3 days by single-cycle neutralization assay; format: functional, organism-based; details: Human immunodeficiency virus 1, 72 h; summary of the method: as §1
# [17] = tested on: Human immunodeficiency virus 1; assay: Antiviral activity against HIV-1 pseudotyped virus expressing HIV-1 isolate B envelope SC422661, clone B (SVPB8) assessed as reduction of luciferase production after 3 days by single-cycle neutralization assay; format: functional, organism-based; details: Human immunodeficiency virus 1, 72 h; summary of the method: as §1
# [18] = tested on: Human immunodeficiency virus 1; assay: Antiviral activity against HIV-1 pseudotyped virus expressing HIV-1 isolate C envelope Du156, clone 12 (SVPC3) assessed as reduction of luciferase production after 3 days by single-cycle neutralization assay; format: functional, organism-based; details: Human immunodeficiency virus 1, 72 h; summary of the method: as §1
# [19] = tested on: Human immunodeficiency virus 1; assay: Antiviral activity against HIV-1 pseudotyped virus expressing HIV-1 isolate C envelope ZM233M.PB6, SVPC9 assessed as reduction of luciferase production after 3 days by single-cycle neutralization assay; format: functional, organism-based; details: Human immunodeficiency virus 1, 72 h; summary of the method: as §1
# [20] = tested on: Human immunodeficiency virus 1; assay: Antiviral activity against HIV-1 pseudotyped virus expressing HIV-1 isolate C envelope ZM135M.PL10a, SVPC15 assessed as reduction of luciferase production after 3 days by single-cycle neutralization assay; format: functional, organism-based; details: Human immunodeficiency virus 1, 72 h; summary of the method: as §1
# [21] = tested on: Human immunodeficiency virus 1; assay: Antiviral activity against HIV-1 pseudotyped virus expressing HIV-1 isolate C envelope HIV-25925-2, clone 22 assessed as reduction of luciferase production after 3 days by single-cycle neutralization assay; format: functional, organism-based; details: Human immunodeficiency virus 1, 72 h; summary of the method: as §1
# [22] = tested on: Human immunodeficiency virus 1; assay: Antiviral activity against HIV-1 pseudotyped virus expressing HIV-1 isolate C envelope HIV-26191-2, clone 48 assessed as reduction of luciferase production after 3 days by single-cycle neutralization assay; format: functional, organism-based; details: Human immunodeficiency virus 1, 72 h; summary of the method: as §1
# [23] = tested on: Human immunodeficiency virus 1; assay: Antiviral activity against HIV-1 pseudotyped virus expressing HIV-1 isolate D envelope QA013.70I.ENV.M12 assessed as reduction of luciferase production after 3 days by single-cycle neutralization assay; format: functional, organism-based; details: Human immunodeficiency virus 1, 72 h; summary of the method: as §1
# [24] = tested on: Human immunodeficiency virus 1; assay: Antiviral activity against HIV-1 pseudotyped virus expressing HIV-1 isolate D envelope QA465.59M.ENV.A1 assessed as reduction of luciferase production after 3 days by single-cycle neutralization assay; format: functional, organism-based; details: Human immunodeficiency virus 1, 72 h; summary of the method: as §1
# [25] = tested on: Human immunodeficiency virus 1; assay: Antiviral activity against HIV-1 pseudotyped virus expressing HIV-1 isolate D envelope QA465.59M.ENV.D1 assessed as reduction of luciferase production after 3 days by single-cycle neutralization assay; format: functional, organism-based; details: Human immunodeficiency virus 1, 72 h; summary of the method: as §1
# [26] = tested on: Human immunodeficiency virus 1; assay: Antiviral activity against HIV-1 pseudotyped virus expressing HIV-1 isolate D envelope QD435.100M.ENV.B5 assessed as reduction of luciferase production after 3 days by single-cycle neutralization assay; format: functional, organism-based; details: Human immunodeficiency virus 1, 72 h; summary of the method: as §1
# [27] = tested on: Human immunodeficiency virus 1; assay: Antiviral activity against HIV-1 pseudotyped virus expressing HIV-1 isolate D envelope QD435.100M.ENV.A4 assessed as reduction of luciferase production after 3 days by single-cycle neutralization assay; format: functional, organism-based; details: Human immunodeficiency virus 1, 72 h; summary of the method: as §1
# [28] = tested on: Human immunodeficiency virus 1; assay: Antiviral activity against HIV-1 pseudotyped virus expressing HIV-1 isolate D envelope QD435.100M.ENV.E1 assessed as reduction of luciferase production after 3 days by single-cycle neutralization assay; format: functional, organism-based; details: Human immunodeficiency virus 1, 72 h; summary of the method: as §1
# [29] = Binding affinity to HIV-1 capsid protein C-terminal domain M184A/W185A mutant at 20 uM by isothermal titration calorimetric analysis; set-up: species or system Human immunodeficiency virus 1
# Summary of the method: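 ITC: 625 μM CTD M184A/W185A mutant titrated in 10 μL aliquots into 20 μM peptide in the cell. The integrated binding isotherm was fitted to a single-site binding equation to give Kd.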
# [30] = Binding affinity to HIV-1 Yu2 full-length gp120 by surface plasmon resonance analysis; set-up: species or system Human immunodeficiency virus type 1 (isolate YU2)
# Summary of the method: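 Gp120 binding was measured by SPR. Sensorgrams were fitted to a 1:1 Langmuir model to give ka and kd, and Kd was calculated from these rate constants.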
# [31] = Binding affinity to HIV-1 capsid protein C-terminal domain M184A/W185A mutant at 15 uM by isothermal titration calorimetric analysis; set-up: species or system Human immunodeficiency virus 1
# Summary of the method: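 ITC: 350 μM CTD M184A/W185A mutant titrated in 10 μL aliquots into 15 μM peptide in the cell. The integrated binding isotherm was fitted to a single-site binding equation to give Kd.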
# [32] = Binding affinity to HIV-1 C-terminal domain of capsid protein p24; set-up: species or system Human immunodeficiency virus 1
smiles,measurement,setting,value
CC[C@H](C)[C@H](NC(C)=O)C(=O)N[C@@H](CO)C(=O)N[C@@H](Cc1ccccc1)C(=O)N[C@@H]1CSCc2ccc(cc2)-c2ccc(cc2)CSC[C@@H](C(=O)N[C@@H](CCC(=O)O)C(=O)N[C@@H](CO)C(=O)NCC(=O)N[C@@H](CO)C(N)=O)NC(=O)[C@H](Cc2ccc(O)cc2)NC(=O)[C@H](Cc2ccc(O)cc2)NC(=O)[C@H](CC(=O)O)NC(=O)[C@H](CC(C)C)NC(=O)[C@H](CC(C)C)NC(=O)[C@H](CCC(=O)O)NC1=O,IC50,[1],7.7 µM
same,IC50,[2],4.4 µM
same,IC50,[3],4 µM
same,IC50,[4],3.4 µM
same,IC50,[5],2.8 µM
same,IC50,[6],1.9 µM
same,CC50 at 96 h,[7],> 103 µM
same,CC50 at 72 h,[8],> 103 µM
same,IC50,[9],15.4 µM
same,IC50,[10],1.4 µM
same,IC50,[11],10 µM
same,IC50,[12],15.4 µM
same,IC50,[13],7 µM
same,IC50,[14],1.6 µM
same,IC50,[15],4.6 µM
same,IC50,[16],3.5 µM
same,IC50,[17],3.7 µM
same,IC50,[18],17.9 µM
same,IC50,[19],3.6 µM
same,IC50,[20],1 µM
same,IC50,[21],1.1 µM
same,IC50,[22],6.3 µM
same,IC50,[23],15.4 µM
same,IC50,[24],15.4 µM
same,IC50,[25],7.7 µM
same,IC50,[26],15.4 µM
same,IC50,[27],1 µM
same,IC50,[28],15.4 µM
same,Kd,[29],17.5 µM
same,Kd,[30],7.4 µM
CC[C@H](C)[C@H](NC(C)=O)C(=O)N[C@@H](CO)C(=O)N[C@@H](Cc1ccccc1)C(=O)N[C@@H]1CSCc2ccc(cc2)-c2ccc(cc2)CSC[C@@H](C(=O)N[C@@H](CCC(=O)O)C(=O)N[C@@H](CO)C(=O)NCC(=O)N[C@@H](CO)C(N)=O)NC(=O)[C@H](Cc2ccc(O)cc2)NC(=O)[C@H](Cc2ccc(O)cc2)NC(=O)[C@H](CC(=O)O)NC(=O)[C@H](CC(C)C)NC(=O)[C@H](CC(C)C)NC(=O)[C@H](CCC(N)=O)NC1=O,IC50,[5],5.5 µM
same,IC50,[6],3.1 µM
same,CC50 at 96 h,[7],> 103 µM
same,CC50 at 72 h,[8],> 103 µM
CC[C@H](C)[C@H](NC(C)=O)C(=O)N[C@@H](CO)C(=O)N[C@@H](Cc1ccccc1)C(=O)N[C@@H]1CSCc2ccc(cc2)-c2ccc(cc2)CSC[C@@H](C(=O)N[C@@H](CCC(=O)O)C(=O)N[C@@H](CO)C(=O)NCC(=O)N[C@@H](CO)C(N)=O)NC(=O)[C@H](Cc2ccc(O)cc2)NC(=O)[C@H](Cc2ccc(O)cc2)NC(=O)[C@H](CC(N)=O)NC(=O)[C@H](CC(C)C)NC(=O)[C@H](CC(C)C)NC(=O)[C@H](CCC(N)=O)NC1=O,IC50,[5],5.7 µM
same,IC50,[6],1.6 µM
same,CC50 at 96 h,[7],51 µM
same,CC50 at 72 h,[8],> 102 µM
CC[C@H](C)[C@H](N)C(=O)N[C@H](C(=O)N[C@@H](Cc1ccccc1)C(=O)N[C@@H](CCC(=O)O)C(=O)N[C@@H](CC(=O)O)C(=O)N[C@@H](CC(C)C)C(=O)N[C@@H](CC(C)C)C(=O)N[C@@H](CC(=O)O)C(=O)N[C@@H](Cc1ccc(O)cc1)C(=O)N[C@@H](Cc1ccc(O)cc1)C(=O)NCC(=O)N1CCC[C@H]1C(=O)O)[C@@H](C)O (H-ITFEDLLDYYGP-OH),IC50,[5],> 135 µM
same,IC50,[6],> 135 µM
same,CC50 at 96 h,[7],> 135 µM
same,CC50 at 72 h,[8],> 135 µM
same,Kd,[31],8.3 µM
same,Kd,[32],15 µM

# Source: ChEMBL document CHEMBL3232893, “Design of antiviral stapled peptides containing a biphenyl cross-linker” (Bioorg Med Chem Lett, 2014)
